# Experimental data taken from PubChem BioAssay.
# Values without a mark were called inactive.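 Rule for the calls, unless noted: active = viability at or under a set limit in both replicates, limit being median viability minus 3 SD (cut at about 48% in these data, passing the limit was not always enough); inconclusive = at or under the limit in just one replicate; inactive = at or above the limit in both replicates.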
# Experiment: HUVEC growth inhibition – cell-based, human, primary screen (AID 575;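 active = viability at or below 30% in both replicate assays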;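 note: 100% = median of untreated cell wells with 0.1% DMSO on each plate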)
# Conditions: HUVEC proliferation, CellTiter-Glo luminescence, 72 h; at 10 µM; hits give low values
# Outline: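 Timing: 72 h treatment at 37 °C; material: HUVEC primary cells; technique: CellTiter-Glo luminescence measuring cellular ATP; controls: vehicle and MePR control wells; measure: percent of median DMSO-control luminescence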
row,Structure (SMILES),viability [%]
1,O=c1c2ccccc2c(C=Nc2ccc(Cl)cn2)c(O)n1-c1cc(Cl)ccc1N1CCOCC1,91.7
2,CCSC1=C(C#N)C(c2cccc(OC)c2)CC(=O)N1 (stereo not given),85.5
3,COc1ccc(S(=O)(=O)N2CCC(C(=O)NCc3ccco3)CC2)cc1,93.8
4,CS(=O)(=O)N1CCN(C(=O)c2ccc(-c3ccccc3)cc2)CC1,96.7
5,COc1ccc(-c2noc(C3CCCN(C(=O)CCc4ccccc4)C3)n2)cc1 (stereo not given),68.3
6,CN(C)c1cccc(N=C2C=C(N3CCOCC3)CC(C)(C)C2)c1,106
7,CCN(c1ccccc1)S(=O)(=O)c1ccc(F)cc1C,86.5
8,CCC(C)c1ccc(NC(=O)C2CC2)cc1 (stereo not given),88.6
9,Cn1c(SCc2c(F)cccc2Cl)nnc1-c1cccs1,112
10,CCOC(=O)C1CCN(S(=O)(=O)c2cccc(-c3csc(C)n3)c2)CC1,101
11,Cc1nnc(SCC(=O)N2CCC(C(N)=O)CC2)s1,93.5
12,O=C(NCC(=O)N(CCc1ccccc1)C(C(=O)NC1CCCC1)c1cccnc1)c1ccco1 (stereo not given),96.9
13,c1ccc2c3nnc4n(c-3nc2c1)CCCS4,94
14,CCCSC1=C(C#N)C(c2ccccc2OCC)CC(=O)N1 (stereo not given),79
15,CC(C)Cc1nnc(NC(=O)CCC(=O)N2CCOCC2)s1,91.5
16,CSC1CCCCC1(O)CSc1nc2c(cc1C#N)CCCC2 (stereo not given),75.4
17,CCOC(=O)C1CCCN(S(=O)(=O)c2cccs2)C1 (stereo not given),110
18,C=CCn1c(Cc2csc(N)n2)nnc1SCC(=O)OCC,103
19,Cc1cc(C)n(Cc2nc3ccccc3n2C)n1,92.9
20,CC(O)CN(Cc1cccc(Cl)c1)CC(C)O (stereo not given),100

row,Structure (SMILES),viability [%]
1,CCCCn1c(NC(=O)CC)c(C#N)c2nc3ccccc3nc21,77.4
2,CCC(=O)c1ccc(OCC(=O)N2CCc3cc(OC)c(OC)cc3C2)cc1,101
3,Cn1c(-c2ccc(F)cc2)cnc1NCc1ccccc1,108
4,C=CCn1c(SCC(=O)NCC2CCCO2)nnc1C1CCCCC1 (stereo not given),104
5,COc1ccccc1-c1nc(C(F)(F)F)c(OC)o1,104
6,CCOc1ccc(C(=O)Cc2ccc3oc(C(=O)O)cc3c2)c(O)c1,89.4
7,COc1cccc(C(=O)Nc2cc(NC(=O)c3ccco3)ccc2OC)c1,69.1
8,Cc1c(Cc2ccccc2)sc(N)c1C(N)=O,86.5
9,COC(=O)c1cc(-c2c(C)nn(-c3ccccc3)c2C)n[nH]1,97.8
10,O=C1CN(c2ccccc2F)C(=O)CN1c1ccccc1F,112
11,CC(C)c1nnc(NC(=O)CCC(=O)NCc2ccc3c(c2)OCO3)s1,103
12,COC(=O)c1c(N)sc(C(=O)N2CCOCC2)c1C,95.2
13,COC(=O)c1ccc(C2CC(=O)Nc3cc(OC)c(OC)c(OC)c32)cc1 (stereo not given),83.6
14,CC(C)c1ccc(NC(=O)C2CC(=O)N(C(C)C)C2)cc1 (stereo not given),89.2
15,O=C(Nc1ccc(Cl)cc1)N1CCSCC1,97.6
16,CCCSc1nnc(-c2ccccc2NC(=O)CC)c(=O)[nH]1,99.4
17,CC1(C)CC(=O)C2=C(C1)Nc1nc(SCCN3CCOCC3)[nH]c(=O)c1C2c1cccs1 (stereo not given),99.6
18,Cc1ccc(SCCC(=O)N(C)C)cc1,105
19,COc1ccc(S(=O)(=O)N2CCN(Cc3ccc(Cl)cc3)CC2)cc1,90.7
20,COc1cc(NC(=O)Cc2ccccc2OC)cc(OC)c1,96.9

# Experiment: growth inhibitors of H69AR lung tumor, primary screen, human, duplicate replicates (AID 580);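 note: 100% = mean luminescence of untreated wells and 0% = no signal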
# Conditions: H69AR lung tumor cells viability, ATP luminescence, 72 h; at 10 µM; hits give low values
row,Structure (SMILES),viability [%]
1,O=c1c2ccccc2c(C=Nc2ccc(Cl)cn2)c(O)n1-c1cc(Cl)ccc1N1CCOCC1,89.1
2,CCSC1=C(C#N)C(c2cccc(OC)c2)CC(=O)N1 (stereo not given),101
3,COc1ccc(S(=O)(=O)N2CCC(C(=O)NCc3ccco3)CC2)cc1,86.6
4,CS(=O)(=O)N1CCN(C(=O)c2ccc(-c3ccccc3)cc2)CC1,96.1
5,COc1ccc(-c2noc(C3CCCN(C(=O)CCc4ccccc4)C3)n2)cc1 (stereo not given),84.3
6,CN(C)c1cccc(N=C2C=C(N3CCOCC3)CC(C)(C)C2)c1,91.8
7,CCN(c1ccccc1)S(=O)(=O)c1ccc(F)cc1C,90.4
8,CCC(C)c1ccc(NC(=O)C2CC2)cc1 (stereo not given),90.3
9,Cn1c(SCc2c(F)cccc2Cl)nnc1-c1cccs1,87.9
10,CCOC(=O)C1CCN(S(=O)(=O)c2cccc(-c3csc(C)n3)c2)CC1,90.4
11,Cc1nnc(SCC(=O)N2CCC(C(N)=O)CC2)s1,91.2
12,O=C(NCC(=O)N(CCc1ccccc1)C(C(=O)NC1CCCC1)c1cccnc1)c1ccco1 (stereo not given),99.8
13,c1ccc2c3nnc4n(c-3nc2c1)CCCS4,104
14,CCCSC1=C(C#N)C(c2ccccc2OCC)CC(=O)N1 (stereo not given),90.1
15,CC(C)Cc1nnc(NC(=O)CCC(=O)N2CCOCC2)s1,96.2
16,CSC1CCCCC1(O)CSc1nc2c(cc1C#N)CCCC2 (stereo not given),92.6
17,CCOC(=O)C1CCCN(S(=O)(=O)c2cccs2)C1 (stereo not given),109
18,C=CCn1c(Cc2csc(N)n2)nnc1SCC(=O)OCC,91.9
19,Cc1cc(C)n(Cc2nc3ccccc3n2C)n1,99
20,CC(O)CN(Cc1cccc(Cl)c1)CC(C)O (stereo not given),99.4

row,Structure (SMILES),viability [%]
1,CCCCn1c(NC(=O)CC)c(C#N)c2nc3ccccc3nc21,81.9
2,CCC(=O)c1ccc(OCC(=O)N2CCc3cc(OC)c(OC)cc3C2)cc1,82.9
3,Cn1c(-c2ccc(F)cc2)cnc1NCc1ccccc1,66.2
4,C=CCn1c(SCC(=O)NCC2CCCO2)nnc1C1CCCCC1 (stereo not given),97.5
5,COc1ccccc1-c1nc(C(F)(F)F)c(OC)o1,91.9
6,CCOc1ccc(C(=O)Cc2ccc3oc(C(=O)O)cc3c2)c(O)c1,98.8
7,COc1cccc(C(=O)Nc2cc(NC(=O)c3ccco3)ccc2OC)c1,80.6
8,Cc1c(Cc2ccccc2)sc(N)c1C(N)=O,93.5
9,COC(=O)c1cc(-c2c(C)nn(-c3ccccc3)c2C)n[nH]1,101
10,O=C1CN(c2ccccc2F)C(=O)CN1c1ccccc1F,102
11,CC(C)c1nnc(NC(=O)CCC(=O)NCc2ccc3c(c2)OCO3)s1,97.7
12,COC(=O)c1c(N)sc(C(=O)N2CCOCC2)c1C,97.7
13,COC(=O)c1ccc(C2CC(=O)Nc3cc(OC)c(OC)c(OC)c32)cc1 (stereo not given),89.4
14,CC(C)c1ccc(NC(=O)C2CC(=O)N(C(C)C)C2)cc1 (stereo not given),90.8
15,O=C(Nc1ccc(Cl)cc1)N1CCSCC1,107
16,CCCSc1nnc(-c2ccccc2NC(=O)CC)c(=O)[nH]1,103
17,CC1(C)CC(=O)C2=C(C1)Nc1nc(SCCN3CCOCC3)[nH]c(=O)c1C2c1cccs1 (stereo not given),89.9
18,Cc1ccc(SCCC(=O)N(C)C)cc1,103
19,COc1ccc(S(=O)(=O)N2CCN(Cc3ccc(Cl)cc3)CC2)cc1,97
20,COc1cc(NC(=O)Cc2ccccc2OC)cc(OC)c1,95.7
